Legend:
IRE1β* RNase = IRE1β* RNase (Homo sapiens, UniProt Q76MJ5); test: fluorescence-quenched XBP1 mini-substrate RNase assay, IRE1β*; type: biochemical
In short: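 Recombinant IRE1β* RNase cleaves a FRET-quenched XBP1 mini-substrate, monitored in real time as a fluorescence increase. Activation is tested at a low, mainly monomeric IRE1β* concentration and inhibition at a higher, dimer-containing concentration. Initial cleavage rates are compared with DMSO. IC50 values are mean ± SEM, n=3. Selectivity is the IRE1α* RNase IC50 divided by the IRE1β* RNase IC50.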

IRE1α* RNase = IRE1α* RNase (Homo sapiens, UniProt O75460); test: fluorescence-quenched XBP1 mini-substrate RNase assay, IRE1α*; type: biochemical; details: read-out: IRE1α RNase IC50, mean ± SEM, n=3
In short: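 IRE1α* RNase activity was followed in vitro as the real-time rise in fluorescence on cleavage of a FRET-quenched XBP1 mini-substrate. IC50 was taken from inhibition curves, mean ± SEM, n=3. Selectivity is the IRE1α RNase IC50 divided by the IRE1β RNase IC50, for each inhibitor.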

IRE1β* RNase, sequence (Q76MJ5 452-926 limits assumed): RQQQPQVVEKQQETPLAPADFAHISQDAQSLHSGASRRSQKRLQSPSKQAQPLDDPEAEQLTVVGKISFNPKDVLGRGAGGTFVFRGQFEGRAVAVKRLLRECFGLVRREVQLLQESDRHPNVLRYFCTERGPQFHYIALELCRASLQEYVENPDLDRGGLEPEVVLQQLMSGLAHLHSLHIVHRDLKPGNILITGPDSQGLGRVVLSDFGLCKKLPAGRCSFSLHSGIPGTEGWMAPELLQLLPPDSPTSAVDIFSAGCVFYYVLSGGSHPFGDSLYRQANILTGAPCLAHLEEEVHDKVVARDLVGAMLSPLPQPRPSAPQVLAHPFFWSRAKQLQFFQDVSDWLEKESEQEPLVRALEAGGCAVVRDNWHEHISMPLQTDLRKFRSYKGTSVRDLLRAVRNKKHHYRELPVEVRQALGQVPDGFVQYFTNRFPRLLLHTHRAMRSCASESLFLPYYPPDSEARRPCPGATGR
IRE1α* RNase, sequence (O75460 465-977 limits assumed): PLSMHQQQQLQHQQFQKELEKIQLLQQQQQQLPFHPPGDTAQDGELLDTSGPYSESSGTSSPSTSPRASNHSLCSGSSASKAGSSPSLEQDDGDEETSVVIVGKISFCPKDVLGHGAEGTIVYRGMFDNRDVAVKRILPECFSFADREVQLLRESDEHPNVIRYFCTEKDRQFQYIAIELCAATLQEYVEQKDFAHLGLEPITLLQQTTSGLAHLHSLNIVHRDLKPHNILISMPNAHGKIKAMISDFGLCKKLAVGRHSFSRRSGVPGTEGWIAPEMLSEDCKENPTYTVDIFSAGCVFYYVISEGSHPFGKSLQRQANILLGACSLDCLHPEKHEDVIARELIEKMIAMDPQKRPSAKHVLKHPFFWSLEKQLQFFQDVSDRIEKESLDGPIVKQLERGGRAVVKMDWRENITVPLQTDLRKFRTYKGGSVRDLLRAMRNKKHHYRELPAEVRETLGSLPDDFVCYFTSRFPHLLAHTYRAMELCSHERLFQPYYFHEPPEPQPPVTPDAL

In the case of Cc1ccc2c(NS(=O)(=O)c3ccccc3Cl)cccc2c1Oc1ncccc1-c1ccnc(N[C@H]2CCCNC2)n1 [compound 1], the “effect on ability to cleave the XBP1 mini-substrate” value (IRE1β* RNase; High [IRE1β*] (RNase active dimer)) is reported as “almost complete loss in its ability to cleave the XBP1 mini-substrate”, the “IRE1β RNase Selectivity (Fold)” value (IRE1β* RNase; IRE1α* RNase IC50 divided by IRE1β* RNase IC50) is reported as 0.09 Fold and the IC50 (IRE1β* RNase; read-out: IRE1β RNase IC50, mean ± SEM, n=3, XBP1 mini-substrate) is reported as 55 ± 5 nM. It also gave an IC50 (IRE1α* RNase) of 5 ± 2.3 nM.

O=C(Nc1c[nH]nc1-c1nc2ccc(CN3CCOCC3)cc2[nH]1)NC1CC1 [AT9283] was tested, and the “rate of XBP1 mini-substrate cleavage relative to the apo form” value (IRE1β* RNase; Low [IRE1β*] (mainly monomeric), RNase activation) was 12 fold.
